# From ChEMBL document CHEMBL1137744, “Parallel synthesis, molecular modelling and further structure-activity relationship studies of new acylthiocarbamates as potent non-nucleoside HIV-1 reverse transcriptase inhibitors” (Eur J Med Chem, 2009)
# The source made the active and inactive calls. No cut-off for these calls is given here.
# Legend:
# [1] = system: Human immunodeficiency virus 1; test: Antiviral activity against HIV1 3B expressing reverse transcriptase K103N/Y181C double mutant infected in human MT4 cells assessed as inhibition of virus-induced cytopathogenicity by MTT assay; type: functional, organism-based
# [2] = system: Human immunodeficiency virus 1; test: Ratio of EC50 for HIV1 3B expressing reverse transcriptase Y181C mutant to EC50 for HIV1 3B; type: functional
# Method in brief: (§1)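 MT-4 cells infected with HIV-1 carrying the Y181C RT mutation, alongside wild-type virus. EC50 is the concentration giving 50% protection from virus-induced cytopathogenicity, read by MTT. Values are means of three separate experiments run in triplicate. The ratio is EC50(Y181C)/EC50(wt).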
# [3] = system: Human immunodeficiency virus 1; test: Antiviral activity against HIV1 3B infected in human MT4 cells assessed as inhibition of virus-induced cytopathogenicity by MTT assay; type: functional, organism-based; conditions: Human immunodeficiency virus 1, 3B
# Method in brief: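 MT-4 cells infected with HIV-1 and read by MTT viability. EC50 is the concentration giving 50% protection of cells from virus-induced cytopathogenicity. Values are means of three separate experiments, with variation among triplicate samples under 10%.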
# [4] = Cytotoxicity against human MT4 cells by MTT assay; type: cell-based
# Method in brief: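 Uninfected (mock-infected) MT-4 cells were exposed to compound and viability was read by MTT. CC50 is the concentration cutting viability by 50%. Values are means of three separate experiments, with triplicate samples varying by less than 10%.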
# [5] = system: Human immunodeficiency virus 1; test: Antiviral activity against HIV1 3B expressing reverse transcriptase Y181C mutant infected in human MT4 cells assessed as inhibition of virus-induced cytopathogenicity by MTT assay; type: functional, organism-based; conditions: Human immunodeficiency virus 1, 3B; method in brief: as §1
# [6] = Selectivity index, ratio of CC50 for human MT4 cells to EC50 for HIV1 3B; type: toxicity, cell-based; conditions: read-out: Ratio CC50/EC50
# Method in brief: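 Computed as CC50/EC50. Both come from MTT readings in MT-4 cells: CC50 is 50% viability loss in mock-infected cells, and EC50 is 50% protection from HIV-1-induced cytopathogenicity. Each is the mean of three experiments.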
# [7] = target: Human immunodeficiency virus type 1 reverse transcriptase (Human immunodeficiency virus 1, UniProt Q72547); test: Inhibition of wild-type HIV1 reverse transcriptase
SMILES,Activity [1],Ratio EC50 [2],EC50 [3] [nM],CC50 [4] [µM],EC50 [5] [µM],selectivity ratio [6],IC50 [7] [nM]
O=C1c2ccccc2C(=O)N1CCOC(=S)N(C(=O)c1cc(F)ccc1F)c1ccc(Cl)cc1,inactive,285,20,54,5.7,2700,
O=C1c2ccccc2C(=O)N1CCOC(=S)N(C(=O)c1ccc(F)cc1F)c1ccc(Cl)cc1,inactive,540,10,52,5.4,5200,
Cc1cc(C(=O)N(C(=S)OCCN2C(=O)c3ccccc3C2=O)c2ccc(Cl)cc2)ccc1Br,inactive,1557,7,18,10.9,2570,
Cc1ccc2c(c1)C(=O)N(CCOC(=S)N(C(=O)c1cccnc1Cl)c1ccc(Cl)cc1)C2=O,inactive,112,60,49,6.7,817,
Cc1ccc(C(=O)N(C(=S)OCCN2C(=O)c3ccccc3C2=O)c2ccc(Cl)cc2)cc1,inactive,170,50,> 100,8.5,> 2000,
O=C1c2ccccc2C(=O)N1CCOC(=S)N(C(=O)c1cccnc1Cl)c1ccc(Br)cc1,inactive,11,200,> 100,2.3,> 500,700
Cc1cccc2c1C(=O)N(CCOC(=S)N(C(=O)c1cccc([N+](=O)[O-])c1)c1ccc(Cl)cc1)C2=O,inactive,140,30,44,4.2,1470,
Cc1ccc2c(c1)C(=O)N(CCOC(=S)N(C(=O)c1ccc(Cl)cc1)c1ccc([N+](=O)[O-])cc1)C2=O,,,40,> 100,,> 2500,300
O=C1c2ccccc2C(=O)N1CCOC(=S)N(C(=O)c1ccc(Cl)c([N+](=O)[O-])c1)c1ccc(Cl)cc1,inactive,450,20,48,9,2400,
O=C1c2ccccc2C(=O)N1CCOC(=S)N(C(=O)c1ccc([N+](=O)[O-])cc1)c1ccc(Cl)cc1,inactive,433,60,> 100,26,> 1670,
O=C1c2ccccc2C(=O)N1CCOC(=S)N(C(=O)c1ccc2ccccc2c1)c1ccc(Cl)cc1,inactive,550,20,37,11,1850,
O=C1c2ccccc2C(=O)N1CCOC(=S)N(C(=O)c1cccc(F)c1F)c1ccc(Cl)cc1,inactive,750,8,58,6,7250,
O=C1c2ccccc2C(=O)N1CCOC(=S)N(C(=O)c1cc2ccccc2s1)c1ccc(Cl)cc1,inactive,60,200,56,12,280,
CC(COC(=S)N(C(=O)c1cccc([N+](=O)[O-])c1)c1ccc(Cl)cc1)N1C(=O)c2ccccc2C1=O (racemic),inactive,100,50,77,5,1540,
O=C1c2ccccc2C(=O)N1CCOC(=S)N(C(=O)c1cc(Cl)cc(Cl)c1)c1ccc(Cl)cc1,inactive,1025,8,32,8.2,4000,
O=C1c2ccccc2C(=O)N1CCOC(=S)N(C(=O)c1cccc(Cl)c1Cl)c1ccc(Cl)cc1,inactive,42,100,54,4.2,540,
O=C1c2ccccc2C(=O)N1CCOC(=S)N(C(=O)c1ccc(F)c(F)c1)c1ccc(Cl)cc1,inactive,7000,8,52,56,6500,
Cc1cccc(C(=O)N(C(=S)OCCN2C(=O)c3ccccc3C2=O)c2ccc(Cl)cc2)c1,inactive,600,10,58,6,5800,
Cc1cc(C(=O)N(C(=S)OCCN2C(=O)c3ccccc3C2=O)c2ccc(Cl)cc2)c(C)o1,inactive,375,20,40,7.5,2000,
